# High-throughput results as filed in PubChem BioAssay.
# Hits are enriched below; roughly 2.6% of the tested compounds scored in any of these assays.
# rCAG binder: r(CAG) repeat RNA binding; TO-PRO-1 dye displacement fluorescence; inhibition, % at 3 µM; 370,000 compounds, 1.3% hits; AID 651821;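 active = inhibition above the plate cutoff, the mean of all test compounds on that plate plus 3 SD, cut at about 35% in these data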;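 also: higher means more dye released from RNA so lower well fluorescence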
# NadD block: blocks S. aureus nicotinate mononucleotide adenylyltransferase; AID 602399; 360,000 compounds, 0.78% hits; purified NadD enzyme, colorimetric absorbance read-out; inhibition, % at 20 µM; in the data active = inhibition above about 26%
# ABHD5-PLIN5 inh: inhibitors of human ABHD5-perilipin-5 interaction; Q00G26+Q8WTS1; Split G. princeps luciferase complementation, luminescence, 4 h; inhibition, % at 4 µM; 360,000 compounds, 0.78% hits; AID 602281;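 active = inhibition above the mean inhibition across every tested compound plus 3 SD, cut at about 22% in these data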
# core dimer inh: HCV core protein dimerization inhibition; TR-FRET GST/Flag-core106 dimerization, 1536-well; inhibition, % at 5 µM; 300,000 compounds, 0.33% hits;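 active = inhibition above the mean of all tested compounds plus 3 SD, set per screening campaign, cut at about 45% in these data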
#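 Test system: GST/Flag-tagged HCV core106 proteins; Medium: KF-containing HEPES buffer, pH 7.45, DTT, CHAPS, BSA; Times: compound-protein-antibody incubation 4 h at 22.5 °C; Detection: TR-FRET 671 and 617 nm emission; Benchmarks: wells lacking GST-core106 and wells with excess unlabelled core106.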
# ABHD5-PLIN5 conf: confirmation of human ABHD5-PLIN5 interaction inhibitors; shares compounds with ABHD5-PLIN5 inh; biochemical ABHD5-PLIN5 interaction, luminescence; inhibition, % at 4 µM; 2,200 compounds, 67% hits; AID 651612; in the data active = inhibition above about 23%
# HNF4 counter: HNF4 split-luciferase signal hit, counter-screen | shares compounds with ABHD5-PLIN5 inh | HNF4 dimerization, luminescence, biochemical | inhibition, % at 4 µM | 2,200 compounds, 77% hits | AID 651674;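 active = mean inhibition across replicate wells exceeding the computed hit threshold, cut at about 13% in these data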;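 also: light from luciferase halves that rejoin when HNF4 fusion proteins dimerize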
# Target sequence (P41235 whole entry, looked up, the tested form may be a part): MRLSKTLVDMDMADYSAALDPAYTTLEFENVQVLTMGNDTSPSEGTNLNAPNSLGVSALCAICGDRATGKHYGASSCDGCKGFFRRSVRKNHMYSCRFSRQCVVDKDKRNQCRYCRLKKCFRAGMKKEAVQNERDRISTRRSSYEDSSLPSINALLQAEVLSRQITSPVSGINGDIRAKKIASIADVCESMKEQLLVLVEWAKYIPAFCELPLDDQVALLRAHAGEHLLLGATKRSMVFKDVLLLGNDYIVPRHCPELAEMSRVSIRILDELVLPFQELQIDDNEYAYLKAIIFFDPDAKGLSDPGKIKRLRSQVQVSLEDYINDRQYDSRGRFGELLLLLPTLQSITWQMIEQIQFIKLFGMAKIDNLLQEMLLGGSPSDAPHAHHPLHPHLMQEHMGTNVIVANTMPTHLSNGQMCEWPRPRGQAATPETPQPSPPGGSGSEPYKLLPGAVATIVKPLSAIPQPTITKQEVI
# rCAG bind conf: r(CAG) RNA repeat binding, confirmation. TO-PRO-1 dye displacement fluorescence. AID 652065. 4,300 compounds, 70% hits. shares compounds with rCAG binder. inhibition, % at 3 µM;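 active = inhibition above a per-plate cutoff, the mean inhibition of sample wells plus 3 SD, cut at about 35% in these data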;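 also: loss of TO-PRO-1 fluorescence as compound displaces dye from 1x1 AA loop RNA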
# DNA CAG counter: counter-screen for rCAG RNA binders: DNA CAG dye complex inhibitors | shares compounds with rCAG binder | inhibition, % at 3 µM | 4,300 compounds, 94% hits | d(CAG) DNA oligo TO-PRO-1 dye displacement, fluorescence;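 active = inhibition above its plate's cutoff, the mean test-well inhibition plus 3 SD, cut at about 4.8% in these data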;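 also: hits displace the dye from DNA and so lower well fluorescence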
# dCAG dye DR: DNA CAG dye complex inhibition, dose response counter-screen; shares compounds with rCAG binder; DNA CAG/GTC duplex TO-PRO-1 dye displacement fluorescence; IC50, µM; 250 compounds, 20% hits; AID 686960; in the data active = IC50 below about 10 µM
# A number is an active result; . = inactive; / = no result given.
SMILES,rCAG binder,NadD block,ABHD5-PLIN5 inh,core dimer inh,ABHD5-PLIN5 conf,HNF4 counter,rCAG bind conf,DNA CAG counter,others
CCOC(=O)Cc1c(C)nc2c(C#N)c[nH]n2c1=O,.,.,.,.,/,/,/,/,
CCOC(=O)c1c(NC(=O)/C=C/C(=O)O)sc(C)c1-c1ccc(C(C)(C)C)cc1,80.2,.,34.7,.,71.3,27.2,73.2,34.5,dCAG dye DR=7.62
Cc1cccc(C)c1NC(=O)C(c1ccc(C#N)cc1)n1c(=O)c(-c2ccccc2)nc2ccccc21 (centres undefined),.,/,.,/,/,/,/,/,
COc1cc(C=C2C(=O)C=CC2=O)ccc1O,72.5,.,99.2,/,94.4,107.6,.,5.4,
COc1cc(/C=C2\CC/C(=C\c3cc(OC)c(O)c(OC)c3)C2=O)cc(OC)c1O,35.6,.,32.0,.,39.4,39.1,40.5,15.5,
CCCCS(=O)(=O)N1CCCc2nc(-c3ccc(OC)cc3)ccc21,.,/,/,/,/,/,/,/,
S=C(SCc1cc(Cl)cc2c1OCOC2)N1CCSCC1,.,/,/,/,/,/,/,/,
Cc1cc(Cl)ccc1Oc1ccc(C(N)=O)cc1[N+](=O)[O-],.,.,.,.,/,/,/,/,
O=C(O)c1cc(-c2ccc(-c3ccc(F)cc3)o2)nc2ccccc12,37.4,.,31.5,.,.,61.1,.,.,
CNc1ccc(Br)cc(C(=O)/C=C/c2cccc(OC)c2)c1=O,36.0,.,30.4,.,65.2,49.5,37.1,16.0,
CC(C)C(=O)N(c1cc2sc(=O)oc2c2ccccc12)S(=O)(=O)c1cccs1,77.5,.,68.5,.,.,75.4,48.0,22.5,
O=C(/C=C/c1ccccc1)c1cc(Br)ccc(=O)c1O,50.8,.,43.9,.,76.2,67.8,41.0,17.0,
Cc1cccc2sc(N(CCCN(C)C)C(=O)c3ccco3)nc12,.,.,.,.,/,/,/,/,
Cc1ccc(NC(=O)CC2S/C(=N/N=C/c3c[nH]c4ccccc34)NC2=O)cc1 (centres undefined),47.4,.,25.8,.,.,14.0,64.2,23.4,
Cc1ccc(C(=O)/C=C\C(=O)c2ccc(C)cc2)cc1,.,.,.,.,/,/,/,/,
COc1ccc(NC(=O)Nc2ccccc2C(=O)N2CCCC2)cc1OC,.,/,/,/,/,/,/,/,
COc1ccc(NC(=O)c2cc3ccccc3cc2O)cc1,45.7,.,48.3,.,53.3,21.9,39.4,15.9,
O=C(Nc1nc(-c2ccco2)c(-c2ccco2)s1)C1CCC1,36.6,.,35.7,.,.,46.0,.,11.3,
CCCCCCCCOC(=O)c1cc([N+](=O)[O-])c(Sc2ncnc3nc[nH]c23)c([N+](=O)[O-])c1,37.5,.,28.1,/,99.0,89.9,40.2,18.9,
O=C(NCc1cccs1)C1CCN(S(=O)(=O)c2cccc3ccccc23)CC1,.,/,/,/,/,/,/,/,
COC(=O)[C@]12C[C@H](CC(=O)NCCC(C)C)C(=O)N(Cc3ccccc3)C1=C[C@H](COCc1ccccc1)O[C@@H]2C,.,/,/,/,/,/,/,/,
CC(C)(C)NC(=O)C(c1ccccc1F)n1c(=O)c(-c2ccco2)nc2ccccc21 (centres undefined),40.9,/,54.1,/,91.0,36.5,.,7.8,
O=C(COC(=O)c1cc(-c2ccc(Cl)s2)nc2ccccc12)NCc1ccco1,36.5,.,37.8,.,59.0,55.8,.,6.6,
Cc1cccc(N=C2NC(=O)/C(=C/C=C/c3ccco3)S2)c1,52.1,32.1,24.5,.,47.9,34.0,43.0,22.5,
COC(=O)C1CN(Cc2cn(Cc3ccccc3)nn2)CCS(=O)(=O)N1Cc1ccc(C)cc1 (centres undefined),.,/,/,/,/,/,/,/,
COC(C/C=C/[C@H](O)[C@@H](C)OCc1ccccc1)OC,.,.,.,.,/,/,/,/,
